Data published in ChEMBL document CHEMBL3232963, “Discovery of a potent and selective α3β4 nicotinic acetylcholine receptor antagonist from an α-conotoxin synthetic combinatorial library” (J Med Chem, 2014).
Bridge positions count the residues as written; N and C are the ends. Square brackets hold non-standard residues; d marks the D form. Peptide text beside a SMILES is read from it. Nle = CCCC[C@H](N)C(=O)O; Nva = CCC[C@H](N)C(=O)O; Abu = CC[C@H](N)C(=O)O

Molecular target: Neuronal acetylcholine receptor; alpha3/beta4 (Rattus norvegicus) (UniProt P04757+P12392)
Test: Antagonist activity at rat alpha3beta4 nAChR expressed in HEK293 cells assessed as inhibition of epibatadine-induced effect at 10 uM after 30 mins by fluorescent membrane potential assay relative to mecamylamine
Type: cell-based
In short: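 Rat α3β4 nAChR stably expressed in HEK293 cells; crude, SPE-desalted individual peptides tested at 10 μM in HBSS with membrane potential blue dye, 30 min at 37 °C. Fluorescence change read after epibatidine (0.1 μM). Percent inhibition set against 10 μM mecamylamine taken as 100%.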

Structure (SMILES): CCC[C@@H]1NC(=O)[C@H](CC)NC(=O)[C@H]([C@H](C)CC)NC(=O)[C@@H]2CSSC[C@H](NC(=O)CN)C(=O)N[C@@H](CSSC[C@@H](C(=O)O)NC(=O)[C@H](Cc3ccc(O)cc3)NC1=O)C(=O)N[C@@H](CO)C(=O)N[C@@H](Cc1cnc[nH]1)C(=O)N1CCC[C@H]1C(=O)N1CCC[C@H]1C(=O)N2
- inhibition: 62.3%

Structure (SMILES): CCC[C@@H]1NC(=O)[C@H](CC)NC(=O)[C@H]([C@H](C)CC)NC(=O)[C@@H]2CSSC[C@H](NC(=O)CN)C(=O)N[C@@H](CSSC[C@@H](C(=O)O)NC(=O)[C@@H]3CCCN3C1=O)C(=O)N[C@@H](CO)C(=O)N[C@@H](Cc1cnc[nH]1)C(=O)N1CCC[C@H]1C(=O)N1CCC[C@H]1C(=O)N2
- inhibition: 45.1%

Structure (SMILES): CCCC[C@@H]1NC(=O)[C@H](CC2C=Nc3ccccc32)NC(=O)[C@H]([C@H](C)CC)NC(=O)[C@@H]2CSSC[C@H](NC(=O)CN)C(=O)N[C@@H](CSSC[C@@H](C(=O)O)NC(=O)[C@@H]3CCCN3C1=O)C(=O)N[C@@H](CO)C(=O)N[C@@H](Cc1cnc[nH]1)C(=O)N1CCC[C@H]1C(=O)N[C@@H](CC)C(=O)N2 (stereo not given in full)
- inhibition: 15.4%

Structure (SMILES): CCCC[C@@H]1NC(=O)[C@H](Cc2c[nH]c3ccccc23)NC(=O)[C@H](Cc2ccccc2)NC(=O)[C@@H]2CSSC[C@H](NC(=O)CN)C(=O)N[C@@H](CSSC[C@@H](C(=O)O)NC(=O)[C@H](Cc3ccc(O)cc3)NC1=O)C(=O)N[C@@H](CO)C(=O)N[C@@H](CCCC)C(=O)N1CCC[C@H]1C(=O)N[C@@H](CC)C(=O)N2 (H-GCCS[Nle]P[Abu]CFW[Nle]YC-OH; disulfide 2-8, 3-13)
- inhibition: 76%

Structure (SMILES): CCCC[C@@H]1NC(=O)[C@H](Cc2c[nH]c3ccccc23)NC(=O)[C@H]([C@H](C)CC)NC(=O)[C@@H]2CSSC[C@H](NC(=O)CN)C(=O)N[C@@H](CSSC[C@@H](C(=O)O)NC(=O)[C@H](Cc3ccc(O)cc3)NC1=O)C(=O)N[C@@H](CO)C(=O)N[C@@H](CCCC)C(=O)N1CCC[C@H]1C(=O)N1CCC[C@H]1C(=O)N2
- inhibition: 51.8%

Structure (SMILES): CCC[C@@H]1NC(=O)[C@H](Cc2c[nH]c3ccccc23)NC(=O)[C@H](Cc2ccccc2)NC(=O)[C@@H]2CSSC[C@H](NC(=O)CN)C(=O)N[C@@H](CSSC[C@@H](C(=O)O)NC(=O)[C@H](Cc3ccc(O)cc3)NC1=O)C(=O)N[C@@H](CO)C(=O)N[C@@H](Cc1cnc[nH]1)C(=O)N1CCC[C@H]1C(=O)N[C@@H](CC)C(=O)N2 (H-GCCSHP[Abu]CFW[Nva]YC-OH; disulfide 2-8, 3-13)
- inhibition: 72.1%

Structure (SMILES): CCCC[C@@H]1NC(=O)[C@H](Cc2c[nH]c3ccccc23)NC(=O)[C@H]([C@H](C)CC)NC(=O)[C@@H]2CSSC[C@H](NC(=O)CN)C(=O)N[C@@H](CSSC[C@@H](C(=O)O)NC(=O)[C@H](Cc3ccc(O)cc3)NC1=O)C(=O)N[C@@H](CO)C(=O)N[C@@H](Cc1cnc[nH]1)C(=O)N1CCC[C@H]1C(=O)N[C@@H](CC)C(=O)N2
- inhibition: 55.7%

Structure (SMILES): CCCC[C@@H]1NC(=O)[C@H](CO)NC(=O)[C@@H]2CSSC[C@@H](C(=O)O)NC(=O)[C@H](Cc3ccc(O)cc3)NC(=O)[C@H](CCC)NC(=O)[C@H](CC)NC(=O)[C@H]([C@H](C)CC)NC(=O)[C@H](CSSC[C@H](NC(=O)CN)C(=O)N2)NC(=O)[C@H](CC)NC(=O)[C@@H]2CCCN2C1=O
- inhibition: 59.4%

Structure (SMILES): CCCC[C@@H]1NC(=O)[C@H](CO)NC(=O)[C@@H]2CSSC[C@@H](C(=O)O)NC(=O)[C@@H]3CCCN3C(=O)[C@H](CCC)NC(=O)[C@H](Cc3c[nH]c4ccccc34)NC(=O)[C@H]([C@H](C)CC)NC(=O)[C@H](CSSC[C@H](NC(=O)CN)C(=O)N2)NC(=O)[C@H](CC)NC(=O)[C@@H]2CCCN2C1=O
- inhibition: 44.8%

Structure (SMILES): CCCC[C@@H]1NC(=O)[C@H](CO)NC(=O)[C@@H]2CSSC[C@@H](C(=O)O)NC(=O)[C@H](Cc3ccc(O)cc3)NC(=O)[C@H](CCC)NC(=O)[C@H](Cc3c[nH]c4ccccc34)NC(=O)[C@H]([C@H](C)CC)NC(=O)[C@H](CSSC[C@H](NC(=O)CN)C(=O)N2)NC(=O)[C@@H]2CCCN2C(=O)[C@@H]2CCCN2C1=O
- inhibition: 58.3%

Structure (SMILES): CCCC[C@@H]1NC(=O)[C@H](CO)NC(=O)[C@@H]2CSSC[C@@H](C(=O)O)NC(=O)[C@@H]3CCCN3C(=O)[C@H](CCC)NC(=O)[C@H](CC)NC(=O)[C@H]([C@H](C)CC)NC(=O)[C@H](CSSC[C@H](NC(=O)CN)C(=O)N2)NC(=O)[C@@H]2CCCN2C(=O)[C@@H]2CCCN2C1=O
- inhibition: 45.7%

Structure (SMILES): CCCC[C@@H]1NC(=O)[C@H](CC)NC(=O)[C@H]([C@H](C)CC)NC(=O)[C@@H]2CSSC[C@H](NC(=O)CN)C(=O)N[C@@H](CSSC[C@@H](C(=O)O)NC(=O)[C@@H]3CCCN3C1=O)C(=O)N[C@@H](CO)C(=O)N[C@@H](CCCC)C(=O)N1CCC[C@H]1C(=O)N[C@@H](CC)C(=O)N2
- inhibition: 42.9%

Structure (SMILES): CCC[C@@H]1NC(=O)[C@H](Cc2c[nH]c3ccccc23)NC(=O)[C@H](Cc2ccccc2)NC(=O)[C@@H]2CSSC[C@H](NC(=O)CN)C(=O)N[C@@H](CSSC[C@@H](C(=O)O)NC(=O)[C@H](Cc3ccc(O)cc3)NC1=O)C(=O)N[C@@H](CO)C(=O)N[C@@H](Cc1cnc[nH]1)C(=O)N1CCC[C@H]1C(=O)N1CCC[C@H]1C(=O)N2 (H-GCCSHPPCFW[Nva]YC-OH; disulfide 2-8, 3-13)
- inhibition: 47.8%

Structure (SMILES): CCCC[C@@H]1NC(=O)[C@H](CO)NC(=O)[C@@H]2CSSC[C@@H](C(=O)O)NC(=O)[C@@H]3CCCN3C(=O)[C@H](CCC)NC(=O)[C@H](CC)NC(=O)[C@H]([C@H](C)CC)NC(=O)[C@H](CSSC[C@H](NC(=O)CN)C(=O)N2)NC(=O)[C@H](CC)NC(=O)[C@@H]2CCCN2C1=O
- inhibition: 19.2%

Structure (SMILES): CCCC[C@@H]1NC(=O)[C@H](CC)NC(=O)[C@H]([C@H](C)CC)NC(=O)[C@@H]2CSSC[C@H](NC(=O)CN)C(=O)N[C@@H](CSSC[C@@H](C(=O)O)NC(=O)[C@H](Cc3ccc(O)cc3)NC1=O)C(=O)N[C@@H](CO)C(=O)N[C@@H](Cc1cnc[nH]1)C(=O)N1CCC[C@H]1C(=O)N1CCC[C@H]1C(=O)N2
- inhibition: 67.2%

Structure (SMILES): CCC[C@@H]1NC(=O)[C@H](CC)NC(=O)[C@H]([C@H](C)CC)NC(=O)[C@@H]2CSSC[C@H](NC(=O)CN)C(=O)N[C@@H](CSSC[C@@H](C(=O)O)NC(=O)[C@@H]3CCCN3C1=O)C(=O)N[C@@H](CO)C(=O)N[C@@H](Cc1cnc[nH]1)C(=O)N1CCC[C@H]1C(=O)N[C@@H](CC)C(=O)N2
- inhibition: 41.2%

Structure (SMILES): CCC[C@@H]1NC(=O)[C@H](Cc2c[nH]c3ccccc23)NC(=O)[C@H](Cc2ccccc2)NC(=O)[C@@H]2CSSC[C@H](NC(=O)CN)C(=O)N[C@@H](CSSC[C@@H](C(=O)O)NC(=O)[C@@H]3CCCN3C1=O)C(=O)N[C@@H](CO)C(=O)N[C@@H](Cc1cnc[nH]1)C(=O)N1CCC[C@H]1C(=O)N[C@@H](CC)C(=O)N2 (H-GCCSHP[Abu]CFW[Nva]PC-OH; disulfide 2-8, 3-13)
- inhibition: 36.2%

Structure (SMILES): CCCC[C@@H]1NC(=O)[C@H](CC)NC(=O)[C@H](Cc2ccccc2)NC(=O)[C@@H]2CSSC[C@H](NC(=O)CN)C(=O)N[C@@H](CSSC[C@@H](C(=O)O)NC(=O)[C@@H]3CCCN3C1=O)C(=O)N[C@@H](CO)C(=O)N[C@@H](Cc1cnc[nH]1)C(=O)N1CCC[C@H]1C(=O)N[C@@H](CC)C(=O)N2 (H-GCCSHP[Abu]CF[Abu][Nle]PC-OH; disulfide 2-8, 3-13)
- inhibition: 35.5%

Structure (SMILES): CCCC[C@@H]1NC(=O)[C@H](CO)NC(=O)[C@@H]2CSSC[C@@H](C(=O)O)NC(=O)[C@@H]3CCCN3C(=O)[C@H](CCC)NC(=O)[C@H](CC)NC(=O)[C@H](Cc3ccccc3)NC(=O)[C@H](CSSC[C@H](NC(=O)CN)C(=O)N2)NC(=O)[C@H](CC)NC(=O)[C@@H]2CCCN2C1=O (H-GCCS[Nle]P[Abu]CF[Abu][Nva]PC-OH; disulfide 2-8, 3-13)
- inhibition: 40.3%

Structure (SMILES): CCCC[C@@H]1NC(=O)[C@H](CO)NC(=O)[C@@H]2CSSC[C@@H](C(=O)O)NC(=O)[C@H](Cc3ccc(O)cc3)NC(=O)[C@H](CCC)NC(=O)[C@H](Cc3c[nH]c4ccccc34)NC(=O)[C@H](Cc3ccccc3)NC(=O)[C@H](CSSC[C@H](NC(=O)CN)C(=O)N2)NC(=O)[C@H](CC)NC(=O)[C@@H]2CCCN2C1=O (H-GCCS[Nle]P[Abu]CFW[Nva]YC-OH; disulfide 2-8, 3-13)
- inhibition: 67.9%

Structure (SMILES): CCCC[C@@H]1NC(=O)[C@H](CO)NC(=O)[C@@H]2CSSC[C@@H](C(=O)O)NC(=O)[C@@H]3CCCN3C(=O)[C@H](CCC)NC(=O)[C@H](Cc3c[nH]c4ccccc34)NC(=O)[C@H]([C@H](C)CC)NC(=O)[C@H](CSSC[C@H](NC(=O)CN)C(=O)N2)NC(=O)[C@@H]2CCCN2C(=O)[C@@H]2CCCN2C1=O
- inhibition: 38.9%

Structure (SMILES): CCC[C@@H]1NC(=O)[C@H](Cc2c[nH]c3ccccc23)NC(=O)[C@H]([C@H](C)CC)NC(=O)[C@@H]2CSSC[C@H](NC(=O)CN)C(=O)N[C@@H](CSSC[C@@H](C(=O)O)NC(=O)[C@H](Cc3ccc(O)cc3)NC1=O)C(=O)N[C@@H](CO)C(=O)N[C@@H](Cc1cnc[nH]1)C(=O)N1CCC[C@H]1C(=O)N[C@@H](CC)C(=O)N2
- inhibition: 47.5%

Structure (SMILES): CCCC[C@@H]1NC(=O)[C@H](Cc2c[nH]c3ccccc23)NC(=O)[C@H](Cc2ccccc2)NC(=O)[C@@H]2CSSC[C@H](NC(=O)CN)C(=O)N[C@@H](CSSC[C@@H](C(=O)O)NC(=O)[C@@H]3CCCN3C1=O)C(=O)N[C@@H](CO)C(=O)N[C@@H](Cc1cnc[nH]1)C(=O)N1CCC[C@H]1C(=O)N1CCC[C@H]1C(=O)N2 (H-GCCSHPPCFW[Nle]PC-OH; disulfide 2-8, 3-13)
- inhibition: 15.3%

Structure (SMILES): CCCC[C@@H]1NC(=O)[C@H](Cc2c[nH]c3ccccc23)NC(=O)[C@H]([C@H](C)CC)NC(=O)[C@@H]2CSSC[C@H](NC(=O)CN)C(=O)N[C@@H](CSSC[C@@H](C(=O)O)NC(=O)[C@H](Cc3ccc(O)cc3)NC1=O)C(=O)N[C@@H](CO)C(=O)N[C@@H](Cc1cnc[nH]1)C(=O)N1CCC[C@H]1C(=O)N1CCC[C@H]1C(=O)N2
- inhibition: 43.9%

Structure (SMILES): CCCC[C@@H]1NC(=O)[C@H](CC)NC(=O)[C@H]([C@H](C)CC)NC(=O)[C@@H]2CSSC[C@H](NC(=O)CN)C(=O)N[C@@H](CSSC[C@@H](C(=O)O)NC(=O)[C@@H]3CCCN3C1=O)C(=O)N[C@@H](CO)C(=O)N[C@@H](Cc1cnc[nH]1)C(=O)N1CCC[C@H]1C(=O)N[C@@H](CC)C(=O)N2
- inhibition: 36.2%
